Measured values reported in the EternaBench riboswitch data.

System: MS2 coat protein
Test: apparent Kd, MS2 coat protein; higher = weaker binding; RNA-MaP array; FMN 200 µM where present
Procedure, shortened: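 Designs were transcribed by stalled E. coli RNA polymerase on Illumina sequencing-chip clusters. They were titrated with SNAP-549-labelled MS2 coat protein from 0.7 or 1.5 nM, doubling to 3 µM, in 100 mM Tris-HCl pH 7.5, 80 mM KCl, 4 mM MgCl2, BSA, DTT, yeast tRNA and Tween-20, without and then with constant ligand. The apparent Kd is the median of filtered per-cluster fits after normalisation of green signal to red-channel RNA signal and control-cluster median Fmax.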

[1] = designed as: ON switch for flavin mononucleotide, no ligand
[2] = ligand present: flavin mononucleotide, designed as: ON switch for flavin mononucleotide
[3] = designed as: OFF switch for flavin mononucleotide, no ligand
[4] = ligand present: flavin mononucleotide, designed as: OFF switch for flavin mononucleotide

Sequence	apparent Kd [1] [nM]	apparent Kd [2] [nM]	apparent Kd [3] [nM]	apparent Kd [4] [nM]
GCACAUGGCAUAGGAUAUAGAACUAUACAUUAUAUAGGUAGUGUCACAACACUAGAAGGAUGAAACAUGAGGAUCACCCAUGUA	14.9	12.2		
GCACAUGGCAUAGGAUAUAGAGCUUUAGUUUAUAUAGGUAGUUGGACUUAACUAGAAGGAUGGUACAUGAGGAUCACCCAUGUU	20.6	17.4		
GCACGGAAAGGAUAUGCACGGCUAGCUCGCGUUUUUGUGUGACAUGAGGAUCACCCAUGUAGAAGGUUCAGUGG			68	71.8
GCACGGAGUGUAGGAUAUUAGUGCGAUUAGCACUGAGAAGGACAUGAGGAUCACCCAUGUUCCUCAAUAACAUACCUUCCGUGC			13.8	10.6
GCACGGUUGCUAGGAUAUCCUUGCGAUUAGCAAGGAGAAGGAGCACAUGAGGAUCACCCAUGUACCUCAAUAAUCCAUCCGUGC			14.8	14.2
GCACUCAAGUUAGGAUAUGGAUCGGAAAACGAUCCAGAAGGAAUAUGGGAACAUGAGGAUCACCCAUGUUCCAGAAACGAGUGC	62.5	30.4		
GCACUGGAUGUAGGAUAUCAGGACGAUAAGUCCUGAGAAGGACAUGAGGAUCACCCAUGUAAAACUCAACCAGUGCAUAAUAUA			14.5	18.5
GCACUGGCAGGAUAUACAUGAGGAUCACCCAUGUGACCCUUGAUGUACUCGCGUACACGUAGAAGGGCCUGUGC			120	571
GCACUUCGGCAGAAGGGACUAAGGGUAUGGUAGUCAGGAUAUGCAGGGUGGGCGUUUCACAUGAGGAUCACCCAUGUAGGACCA	21.1	7.78		
GCAGCGCUUGACAUGAGGAUCACCCAUGUUAGAUUGUUAUGUCAGGAUAUAGUCUAGAAACUAGACUAGAAGGGAUAUGCUGCU	290	34.1		
GCAGCUUGGCAGAAGGCCUAGGUGGCGGACCUAGGAGGAUAUGCUACAUGAGGAUCACCCAUGUGGGUGGGAGAAUCCUAGGAG			133	132
GCAGGAUAAGUGAGGAUAUACCUAUGGAUACAUAGGUAGAAGGCACAUGAGGAUCACCCAUGUUCCUUGCCUGC			13	42.7
GCAGGUUAAGUCAGGAUAUACCUAUGGAUACAUAGGUAGAAGGGACAUGAGGAUCACCCAUGUGGCUCACCUGC			24.2	40.2
GCAGGUUAAGUCAGGAUAUACCUAUGGAUACAUAGGUAGAAGGGACAUGAGGAUCACCCAUGUUCCUCACCUGC			15.6	34.3
GCAGUAAAUAAAUGCACAUGAGGAUCACCCAUGUGGGAGGCACAGGAUAUCGUAUCAUAGUAGUACGAGAAGGGUGAUAAUCUC	370	64.2		
GCAGUGUCAGGAUAUAGUUCGAGUUCGGAAAUGAGCUUGAGCUAGAAGGGACAUGAGGAUCACCCAUGUGCUGU			38	83.2
GCAUGACAAAGUCAUGCAAUACGAACAUGAGGAUCACCCAUGUAGGAUAUGCUACUCAAAGAGUAGCAGAAGGACAUGUGCCUU			36.1	288
GCAUUGAUAACAGGAUAUAUGUUUCCUACAUGAGGAUCACCCAUGUAGGUGAUCAGCCGCGAAAAGUAGAAGGGUUAUCAAUGC	18	16.7		
GCCAAGCUAGGAUAUACCCAGGGUUUGUUCUCUAACAACACACAUGAGGAUCACCCAUGUAGAAGGAGCCGGGA			38.3	81
GCCAGGAUGUGAGGAUAUGCUGAGGAUACCUCAGCAGAAGGCACAUGAGGAUCACCCAUGUACACUUAUCAUAAAUACCCUGGC			13.5	18.1
GCCAUCACGUGAGGAUAUGCUCCCGUUUCGGGAGCAGAAGGCAUGUCAUAAGACAUGAGGAUCACCCAUGUAGUUAAGAUGGCA	317	12		
GCCAUCGCAUGAGGAUAUGGCACCGUUUCGGUGCCAGAAGGCAUGUCAUAAGACAUGAGGAUCACCCAUGUGAAUAAGAUGGCA	360	38.5		
GCCAUCGCAUGAGGAUAUGGUCACCUUUGGUGACCAGAAGGCAUGUCAUAAGACAUGAGGAUCACCCAUGUAGUUAAGAUGGCA	843	48		
GCCAUCGGGUGAGGAUAUAAAAUUAUAAUUAAAUUAGAAGGCACCUCAUAAGACAUGAGGAUCACCCAUGUAGUUAAGAUGGCA	87.6	29.5		
GCCAUUGCAUGAGGAUAUGCUCCCGUUUCGGGAGCAGAAGGCAUGUCAUAAGACAUGAGGAUCACCCAUGUAGUUAAGAUGGCA	398	15.2		
GCCCGAACCACAGGAUAUCCCAAUGUUUUACAGGGAGAAGGGUGAGAGUAUGACAUGAGGAUCACCCAUGUUGUUCGGGUGGAA	709	227		
GCCCGAUCCACGUUGGGCCCAGACAGAAGGGCACACGGUCUAAGUCACAUGAGGAUCACCCAUGUGCAGGAUAUGUCUCGACUC			7.63	25.9
GCCGAAAGUGUGAGGAUAUACCUAUGGAUACAUAGGUAGAAGGCACAUGAGGAUCACCCAUGUGUUUCAACGGC			19.3	71.6

Sequence	apparent Kd [1] [nM]	apparent Kd [2] [nM]	apparent Kd [3] [nM]	apparent Kd [4] [nM]
GCCGAUUAAGUGAGGAUAUACCUAUGGAUACAUAGGUAGAAGGCACAUGAGGAUCACCCAUGUUCCUUAACGGC			11.2	30
GCCGCAGGAACAGGAUAUGUGGGCAUAAAAUUAUACCAGGCCCACAUGAGGAUCACCCAUGUGACACAGAAGGGUUCCUAAAUA	619	29.8		
GCCUCACAUGAGGAUCACCCAUGUCAGGAUAUAGGAGACGGUAGCUUUGCUGCCAUCGCUAGAAGGGACUGGCU			68.2	111
GCCUCAUAGUAGAAGGGACUUAGGCAGUUAAGCAUCAUCUCCAUUUCACAUGAGGAUCACCCAUGUCAGGAUAUACUAAGAGGC			9.39	24.5
GCCUCAUAGUAGAAGGGACUUAGGCAGUUAAGCAUCAUGUCCAAUUAACAUGAGGAUCACCCAUGUCAGGAUAUACUAAGAGGC			8.03	25.1
GCCUUAUCGGUCAGGAUAUACACCCGCCAGUUGUUGUAGAAGGGACAUGAGGAUCACCCAUGUACAUUACAUUG			21.2	33.8
GCGAAUAACGAGGAUAUCGUAUCGGAAACGAUACGAGAAGGUGUAACAUGAGGAUCACCCAUGUUCCUCAACGC			37.5	36.4
GCGAGUAAAGCAGGAUAUCUAUUGUCUCUGUAACAUGAGGAUCACCCAUGUAGAGAAGGGCUUAGUCAUACAAUUCGAACUCGC			7.86	7.32
GCGAUUAAGUAGAAGGUACGUUAUAAGACAAUGUAAGGAUAUACUGACAUGAGGAUCACCCAUGUAAAAUUAGUUUACUGUCGC	7.34	6.44		
GCGAUUUUGUAAGGAUAUACACGAGUUUUAAGUGUAGAAGGUACUUACAUGAGGAUCACCCAUGUAUUAAUGAUUACUAGUCGC	6.99	6.33		
GCGAUUUUGUAGAAGGUACGUGAUUAGUCAAAGUAAGGAUAUACUGACAUGAGGAUCACCCAUGUAUUAAUAGUUAACAGUCGC	94.6	23.1		
GCGCAGCCGGGUGAGGAUAUCGGUGGUAAAACAUGAGGAUCACCCAUGUCCGAAGCUCGGACUUCCGAGAAGGCGCCCAGCUGCA	115	14.4		
GCGCCAUUGCAAGGAUAUCCUACAGAGGGUGCAGGAGAAGGUGCAUUGGUGAGACUAUAGGACAUGAGGAUCACCCAUGUACCU	14.8	17.9		
GCGCGAAGGUAGGAUAUCCAGGGAUCUUCCCGCGGAGAAGGACCCACAUGAGGAUCACCCAUGUGGUGAUCCUG			16.1	17.4
GCGCGUUGAGGAUAUACGAACAUGUCGCCAGAUGUCAUGGUACAUGAGGAUCACCCAUGUAGAAGGUGGUGCGC			208	352
GCGCUAAAACAGAAGGCCAAAUACAUGAGGAUCACCCAUGUCGAAUCAUGGAGGAUAUGUUAUUAAUUACACGCAGAUGAGCGC	90.8	9.9		
GCGCUUAUACAGAAGGCCAUAUACAUGAGGAUCACCCAUGUUAUUUGGUGGAGGAUAUGUUUUUUAUUACAGGUAGUUGAGCGC	7.42	5.91		
GCGGAGAUACAGAAGGGAUAAGCCCUGGGCUAGUCAGGAUAUGUACGACGCAUCGUACAUGAGGAUCACCCAUGUAGCCGCUUG	322	162		
GCGGGACGUCGAGGAUAUGGGUGUGCGAGUCUUGGCACUGGACAUGAGGAUCACCCAUGUCGCUUCCAGAAGGCGACGUCCCUA	34.8	6.67		
GCGGUUACGGUUGGCACUUAGCGAGAGGAUAUGGUAAGCUGGACAUGAGGAUCACCCAUGUACUAUCAGAAGGCUCGAGCACGC	7.94	9.15		
GCGUAACAUGAGGAUCACCCAUGUACCCGAGAAUUCGGGUCGAGAAGGGUGACCGGUCGUUUGGCACAGGAUAUCGACGUUGUG	19.4	14.5		
GCGUAACAUGAGGAUCACCCAUGUACCCGAGAAUUCGGGUCUAGAAGGGUGACCGGUCGUUUGGCACAGGAUAUAGACGUUGUG	30.7	11.3		
GCGUAUAUAAGAUUUAUAAAACAGUCAGAAGGUGAUAAGACGACAUGAGGAUCACCCAUGUAAUUCAAGGAUAUGAUAAUGCGC	56.3	15.4		
GCGUCACAAUUAGAACCAAUACGAACAUGAGGAUCACCCAUGUAGGAUAUGCUAGAAGUUGAGUUGCAGAAGGACAUUUAUCGC			10.6	9.8
GCGUGUAUAAGAUUUAUAAAACAGUCAGAAGGUGAUAAGACGACAUGAGGAUCACCCAUGUAAUUCAAGGAUAUGAUAAUACGC	53.8	13.3		
GCGUGUCAUGUAGGAUAUGACACAGGAAACUGGUCAGAAGGACAUGAGGAUCACCCAUGUAAAAUGUUCAAGAAUAACGCAUGC			40.6	137
GCGUUACAUGAGGAUCACCCAUGUGAGGAUAUGGUGCGGUACUGUCCUGUCGCGUACUCCAGAAGGCACGGGUG			150	85.3
